Results as given in ChEMBL document CHEMBL1221344, “Cytotoxic halogenated macrolides and modified peptides from the apratoxin-producing marine cyanobacterium Lyngbya bouillonii from Guam” (J Nat Prod, 2010).

Legend:
HT-29 = experiment: Cytotoxicity against human HT-29 cells after 48 hrs by MTT assay; format: functional, cell-based; settings: HT-29, 48 h
How it was run: (§1)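 Cells grown in DMEM with 10% FBS at 37 °C under humidified 5% CO2. HeLa seeded at 3,000/well and HT29 at 12,500/well, then allowed 24 h before exposure to varying compound concentrations for 48 h. Viability read by MTT; IC50 values derived from duplicate experiments.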

HeLa = experiment: Cytotoxicity against human HeLa cells after 48 hrs by MTT assay; format: functional, cell-based; how it was run: as §1

| SMILES | IC50 (HT-29) [µM] | IC50 (HeLa) [µM] |
| --- | --- | --- |
| CO[C@@H]1[C@@H](OC)[C@H](C)O[C@@H](O[C@@H]2C[C@H]3O[C@@](O)(C2)[C@@H](C)C(=O)O[C@@H](/C=C/C=C/Br)C[C@@H](C)/C=C\C[C@H](O)[C@@H]3C)[C@@H]1OC | 38 | 33 |
| CC(C)[C@@H]1NC(=O)CNC(=O)[C@@H]2CSC(=N2)[C@H](C(C)(C)O)OC(=O)C(C)(C)[C@H](CCCC(C)(Cl)Cl)OC(=O)c2csc1n2 [LYNGBYABELLIN B] | 1.1 | 0.71 |
| CC[C@H](C)[C@@H]1NC(=O)CNC(=O)c2csc(n2)[C@H](C(C)C)OC(=O)C(C)(C)[C@H](CCCC(C)(Cl)Cl)OC(=O)c2csc1n2 [27-DEOXYLYNGBYABELLIN A] | 0.012 | 0.0073 |
| CO[C@@H]1[C@@H](OC)[C@H](C)O[C@@H](O[C@@H]2C[C@@H]3CC[C@@H](C)[C@H](O)C[C@@](C)(CC/C=C/C=C\Br)OC(=O)C[C@](O)(C2)O3)[C@@H]1OC | > 100 | 53 |
| CC[C@H](C)[C@@H]1NC(=O)CNC(=O)c2csc(n2)[C@H](C(C)(C)O)OC(=O)C(C)(C)[C@H](CCCC(C)(Cl)Cl)OC(=O)c2csc1n2 [LYNGBYABELLIN A] | 0.047 | 0.022 |
| CO[C@@H]1[C@@H](OC)[C@H](C)O[C@@H](O[C@@H]2C[C@@H]3CC[C@@H](C)[C@H](O)C[C@@](C)(CC/C=C/C=C/Br)OC(=O)C[C@](O)(C2)O3)[C@@H]1OC | 13 | 9.3 |
| CCCC(=O)N[C@@H](C(C)C)[C@@H](CC(=O)O[C@@H]1COC(=O)c2csc(n2)[C@@H]([C@@](C)(O)CC)OC(=O)[C@@H](C)[C@H](CCCC(C)(Cl)Cl)OC(=O)c2csc1n2)OC(C)=O [LYNGBYABELLIN J] | 0.054 | 0.041 |
| CO[C@@H]1[C@@H](OC)[C@H](C)O[C@@H](O[C@@H]2C[C@H]3O[C@@](O)(C2)[C@H](C)C(=O)O[C@@H](/C=C/C=C/Br)C[C@@H](C)/C=C\C[C@H](O)[C@@H]3C)[C@@H]1OC [LYNGBYALOSIDE] | 37 | 35 |
